From ChEMBL document CHEMBL1146767, “New highly selective inhibitors of class II fructose-1,6-bisphosphate aldolases” (Bioorg Med Chem Lett, 2004)

Key:
[1] = (§1) In vitro binding affinity towards FBP aldolase from Bacillus subtilis
How it was run: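 Class II aldolase from Bacillus subtilis with FBP as substrate. DHAP formed was measured at 340 nm as NADH consumption, coupled to a 300-fold excess of glycerophosphate dehydrogenase. Medium was 0.1 M glycylglycine buffer pH 7.4, without 2-mercaptoethanol.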

[2] = In vitro binding affinity towards FBP aldolase from yeast; set-up: species or system Saccharomyces cerevisiae
How it was run: (§2)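 Yeast aldolase was partly purified after French-press cell disruption (specific activity 5.5 U/mg). DHAP from FBP cleavage was coupled to glycerophosphate dehydrogenase (300-fold excess), with NADH loss monitored at 340 nm. Buffer was 0.1 M glycylglycine, pH 7.4, with 0.01 M 2-mercaptoethanol. FBP served as substrate.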

[3] = In vitro binding affinity towards FBP aldolase from rabbit; set-up: species or system Oryctolagus cuniculus
How it was run: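 Rabbit muscle class I aldolase, FBP substrate. Cleavage product DHAP was followed spectrophotometrically at 340 nm through NADH consumption, using a 300-fold excess of glycerophosphate dehydrogenase as coupling enzyme. Medium was 0.1 M triethanolamine–HCl pH 7.6 with 1 mM EDTA.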

[4] = species on record: Oryctolagus cuniculus; test: Selectivity (Ki rabbit /Ki B:subtilis) of inhibitors for class II versus class I FBP aldolase
[5] = species on record: Oryctolagus cuniculus; test: Selectivity (Ki rabbit /Ki yeast) of inhibitors for class II versus class I FBP aldolase
[6] = In vitro binding towards FBP aldolase from rabbit; set-up: species or system Oryctolagus cuniculus
How it was run: (§3)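 Rabbit muscle class I aldolase was assayed in 0.1 M triethanolamine–HCl, pH 7.6, with 1 mM EDTA. DHAP released from FBP was measured through a coupled reaction with a 300-fold excess of glycerophosphate dehydrogenase, following NADH consumption spectrophotometrically at 340 nm.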

[7] = test system: Bacillus subtilis; test: Enzymatic kinetics (Km) constant towards FBP aldolase from Bacillus subtilis
How it was run: (§4)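 B. subtilis class II aldolase. FBP cleavage was followed by reducing the DHAP formed with a 300-fold excess of glycerophosphate dehydrogenase and reading NADH consumption at 340 nm. Medium was 0.1 M glycylglycine buffer, pH 7.4, without 2-mercaptoethanol. Inhibition was analysed with FBP as substrate.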

[8] = test system: Saccharomyces cerevisiae; test: Enzymatic kinetics (Km) constant towards FBP aldolase from yeast; how it was run: as §2
[9] = species on record: Oryctolagus cuniculus; test: Enzymatic kinetics (Km) constant towards FBP aldolase from rabbit; how it was run: as §3
[10] = as §1; how it was run: as §4; remark: listed apart in the source

## NNC(=O)COP(=O)(O)O [PHOSPHORIC ACID MONOHYDRAZINOCARBONYLMETHYL ESTER]
[1]
  Ki: 670 µM
[2]
  Ki: 0.34 µM
[3]
  Ki: 370 µM
[4]
  Selectivity: 552
[5]
  Selectivity: 1090

## O=C(COP(=O)(O)O)NO [PHOSPHOGLYCOLOHYDROXAMATE]
[2]
  Ki: 0.01 µM
[6]
  Ki: 1 µM
[5]
  Selectivity: 100

## O=P(O)(O)OC[C@H]1O[C@](O)(COP(=O)(O)O)[C@@H](O)[C@@H]1O
[7]
  Km: 2000 µM
[8]
  Km: 450 µM
[9]
  Km: 55 µM

## N/C(COP(=O)(O)O)=N/O
[10]
  Ki: 3.3 µM
[2]
  Ki: 2.3 µM
[3]
  Ki: > 1000 µM
[4]
  Selectivity: > 303
[5]
  Selectivity: > 435
